The nature of data set [1]: folding enthalpy; higher = less favourable; fluorescence melt of hairpins on a sequencing array, two-state fit. Conditions: sodium 0.088 M. An outline of the steps:
(§1)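 Melting temperature and folding enthalpy were obtained by bootstrapped two-state fitting. Fits used Cy3 fluorescence of library hairpins with annealed Cy3 and quencher oligos on a sequenced MiSeq flow cell, imaged in 50 mM Na-HEPES pH 8.0, 25 mM NaCl in 2.5 °C steps up to 60 °C and normalised to pre-quench Cy3 and control constructs. Four replicates were combined by inverse-variance weighting, and fitted temperatures were raised by 9.35 °C to match UV melts.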

Data set [2] is described as follows: melting temperature; fluorescence melt of hairpins on a sequencing array, two-state fit, raised by 9.35 °C to match UV melts. To be noted: sodium 0.088 M. An outline of the steps: as §1

In the case of GGCCACACGAAAGTGGCC (((..(((....)))))), the folding enthalpy in data set [1] is -39.1 kcal/mol. The Tm in data set [2] was determined as 67.5 °C.
With GGCCACCGAAAGGTAGCC (((.(((....))).))), in data set [1], the folding enthalpy was -38.3 kcal/mol. For the same sequence, the Tm in data set [2] was determined as 57.5 °C.
Regarding GGCCACGAAAGTGAAGCC ((((((....)))..))), the folding enthalpy in data set [1] was -31.9 kcal/mol. Also, in data set [2], the Tm was 53.5 °C.
Take GGCCACGAAAGTGACGCC ((((((....)))..))): the folding enthalpy in data set [1] was -21.7 kcal/mol. Besides, the Tm in data set [2] came to 52.1 °C.
Turning to GGCCACGAAAGTGCCGCC ((((((....)))..))), the folding enthalpy in data set [1] is -32 kcal/mol. Moreover, the Tm in data set [2] came to 59.8 °C.
Take GGCCACGAAAGTGCGGCC ((((((....)))..))): the folding enthalpy in data set [1] was -39.6 kcal/mol. The Tm in data set [2] came out at 55.6 °C.
Turning to GGCCACGGAAACGCGACC ((.(.((....)).).)), in data set [1], the folding enthalpy is -25.8 kcal/mol. In addition, the Tm in data set [2] worked out at 36.7 °C.
As to GGCCAGCGAAAGCTCGCC (((.(((....))).))), in data set [1], the folding enthalpy was -38.9 kcal/mol. Besides, in data set [2], the Tm was found to be 53.4 °C.
For the sequence GGCCAGGGAAACCCAGCC (((..((....))..))), the folding enthalpy in data set [1] was -30.5 kcal/mol. Besides, the Tm in data set [2] was determined as 42.1 °C.
The corresponding values for GGCCAGGGAAACCTGGTC (.(((((....))))).) are -33.5 kcal/mol and 57.6 °C.
As to GGCCAGGGAAACTTGGCC (((((.(....).))))), the folding enthalpy in data set [1] was -35.7 kcal/mol. Also, in data set [2], the Tm was determined as 57 °C.
For the sequence GGCCATGGAAACGTGGCC (((((.(....).))))), the folding enthalpy in data set [1] was -52.1 kcal/mol. Moreover, the Tm in data set [2] worked out at 62 °C.
For the sequence GGCCCACGAAAGTGTGCC (((.(((....))).))), the folding enthalpy in data set [1] is -49.1 kcal/mol. For the same sequence, the Tm in data set [2] came out at 58.1 °C.
The like results for GGCCCAGGAAACTAGGCC ((((.((....)).)))) were, in that order, -30.3 kcal/mol and 48.1 °C.
The like results for GGCCCCCGAAAGGGCGCC (((.(((....))).))) were, in that order, -24.8 kcal/mol and 58.3 °C.
As for GGCCCCGAAAGGGAGGCC ((((((....)))..))), the folding enthalpy in data set [1] is -26.9 kcal/mol. Also, in data set [2], the Tm amounted to 64.5 °C.
Turning to GGCCCCGAAAGGGCAGCC ((((((....)))..))), the folding enthalpy in data set [1] is -12.8 kcal/mol. Besides, the Tm in data set [2] came to 58.6 °C.
Regarding GGCCCCGAAAGGGGTGCC ((((((....)))..))), the folding enthalpy in data set [1] was -12.1 kcal/mol. In data set [2], the Tm was determined as 59.1 °C.
For the sequence GGCCGAACGAAAGTTGCC (((..(((....)))))), in data set [1], the folding enthalpy is -23.5 kcal/mol. Also, the Tm in data set [2] is 38.9 °C.
For GGCCGACGAAAGTCAGCC (((.(((....))).))), the folding enthalpy in data set [1] was -35.5 kcal/mol. In addition, the Tm in data set [2] is 59.4 °C.
Turning to GGCCGAGCGAAAGCTGCC (((..(((....)))))), in data set [1], the folding enthalpy was -21.4 kcal/mol. Besides, in data set [2], the Tm stood at 50.7 °C.
Regarding GGCCGAGGAAACCCGGCC (((((.(....).))))), in data set [1], the folding enthalpy was -36.9 kcal/mol. Moreover, in data set [2], the Tm is 65.5 °C.
The like results for GGCCGAGGAAACTCGACC ((.((((....)))).)) were, in that order, -35 kcal/mol and 51.4 °C.
As to GGCCGCCGAAAGGCAGCC (((.(((....))).))), the folding enthalpy in data set [1] is -25.5 kcal/mol. For the same sequence, the Tm in data set [2] was determined as 67.4 °C.
The corresponding values for GGCCGCCGAAAGGCTGCC (((.(((....))).))) are -30.7 kcal/mol and 65.5 °C.
Regarding GGCCGCGAAAGCGAAGCC ((((((....)))..))), the folding enthalpy in data set [1] was -27.7 kcal/mol. For the same sequence, in data set [2], the Tm is 58.9 °C.
The corresponding values for GGCCGCGAAAGCGGTGCC ((((((....)))..))) are -10 kcal/mol and 55.7 °C.
With GGCCGCGGAAACGCAGCC (((.(((....))).))), the folding enthalpy in data set [1] was -38.1 kcal/mol. Moreover, the Tm in data set [2] was 61.3 °C.
As for GGCCGGCGAAAGCCTGCC (((.(((....))).))), the folding enthalpy in data set [1] is -29.7 kcal/mol. The Tm in data set [2] came to 65.2 °C.
The corresponding values for GGCCGTCCGAAAGGAGCC (((..(((....)))))) are -15.8 kcal/mol and 43.4 °C.
Regarding GGCCTACGAAAGTAAGCC (((.(((....))).))), the folding enthalpy in data set [1] is -35 kcal/mol. Moreover, the Tm in data set [2] was determined as 49.5 °C.
The like results for GGCCTACGAAAGTAGCC (((.(((....)))))) were, in that order, -22.4 kcal/mol and 53.6 °C.
On to GGCCTAGGAAACTAAGCC (((.(((....))).))), for which the folding enthalpy in data set [1] was -20.1 kcal/mol. In addition, the Tm in data set [2] stood at 38.2 °C.
With GGCCTAGGAAACTAGACC ((.((((....)))).)), in data set [1], the folding enthalpy was -28.6 kcal/mol. For the same sequence, in data set [2], the Tm stood at 40.6 °C.
With GGCCTAGGAAACTGGGCC ((((.((....)).)))), the folding enthalpy in data set [1] was -47.7 kcal/mol. The Tm in data set [2] came out at 57.9 °C.
GGCCTCCGAAAGGAAGCC (((.(((....))).))): the folding enthalpy in data set [1] is -40.9 kcal/mol. Also, in data set [2], the Tm was found to be 55.5 °C.
The corresponding values for GGCCTCGAAAGAGGAGCC ((((((....)))..))) are -14.5 kcal/mol and 47.2 °C.
With GGCCTCGAAAGAGGCGCC ((((((....)))..))), the folding enthalpy in data set [1] was -6.36 kcal/mol. For the same sequence, the Tm in data set [2] turned out to be 66.5 °C.
On to GGCCTGCGAAAGCAGCC (((.(((....)))))), for which the folding enthalpy in data set [1] was -15.8 kcal/mol. For the same sequence, the Tm in data set [2] was 61.1 °C.
Regarding GGCCTGGGAAACCAGACC ((.((((....)))).)), the folding enthalpy in data set [1] is -30.1 kcal/mol. Moreover, the Tm in data set [2] was determined as 49 °C.
The corresponding values for GGCCTTACGAAAGTAGCC (((..(((....)))))) are -22.1 kcal/mol and 36.8 °C.
The like results for GGCCTTGCGAAAGCAGCC (((..(((....)))))) were, in that order, -15.8 kcal/mol and 45.2 °C.
Regarding GGCCTTGGAAACAAGGTC (.(((((....))))).), the folding enthalpy in data set [1] was -34.4 kcal/mol. The Tm in data set [2] was found to be 55.7 °C.
For the sequence GGCGAACGAAAGTTAGCC (((.(((....))).))), the folding enthalpy in data set [1] is -34.4 kcal/mol. In addition, the Tm in data set [2] was 59.8 °C.
In the case of GGCGAACGAAAGTTTGCC (((.(((....))).))), the folding enthalpy in data set [1] was -37 kcal/mol. Besides, in data set [2], the Tm was 62.1 °C.
As to GGCGAAGAAATTCGCC ((((((....)))))), the folding enthalpy in data set [1] is -36.2 kcal/mol. Further, the Tm in data set [2] turned out to be 63.1 °C.
The like results for GGCGACCGAAAGGTAGCC (((.(((....))).))) were, in that order, -26.2 kcal/mol and 69 °C.
Regarding GGCGACGAAAGTCAGCC ((((((....))).))), the folding enthalpy in data set [1] was -28.1 kcal/mol. For the same sequence, the Tm in data set [2] amounted to 65.6 °C.
The like results for GGCGACGAAAGTCCGGCC ((((((....)))..))) were, in that order, -21.7 kcal/mol and 51.5 °C.
The corresponding values for GGCGACGGAAACGTTGCC (((.(((....))).))) are -48.8 kcal/mol and 65 °C.
For GGCGAGAAATCGCC (((((....))))), in data set [1], the folding enthalpy is -26.4 kcal/mol. In addition, the Tm in data set [2] turned out to be 65.5 °C.
As to GGCGAGTCGAAAGACGCC (((..(((....)))))), the folding enthalpy in data set [1] was -22.2 kcal/mol. Also, in data set [2], the Tm is 56.3 °C.
The like results for GGCGATCCGAAAGGAGCC (((..(((....)))))) were, in that order, -35.4 kcal/mol and 53.9 °C.
As to GGCGATCGAAAGATTGCC (((.(((....))).))), in data set [1], the folding enthalpy is -46.7 kcal/mol. The Tm in data set [2] was 62.9 °C.
The corresponding values for GGCGATGCGAAAGCAGCC (((..(((....)))))) are -19.5 kcal/mol and 58.5 °C.
As for GGCGATTCGAAAGAAGCC (((..(((....)))))), the folding enthalpy in data set [1] was -23.2 kcal/mol. In addition, the Tm in data set [2] was determined as 46.4 °C.
The like results for GGCGCAGGAAACCGCGCC (((((.(....).))))) were, in that order, -37.3 kcal/mol and 68.8 °C.
As to GGCGCAGGAAACTGTGCC (((.(((....))).))), the folding enthalpy in data set [1] is -47.6 kcal/mol. For the same sequence, the Tm in data set [2] was 61.2 °C.
Regarding GGCGCCGAAAGGCATGCC ((((((....)))..))), in data set [1], the folding enthalpy was -19.2 kcal/mol. For the same sequence, the Tm in data set [2] is 59.7 °C.
GGCGCTACGAAAGTAGCC (((..(((....)))))): the folding enthalpy in data set [1] is -9.44 kcal/mol. Besides, in data set [2], the Tm is 49.4 °C.
The like results for GGCGCTGGAAACAGTGCC (((.(((....))).))) were, in that order, -49.2 kcal/mol and 62.6 °C.
Take GGCGCTTCGAAAGAAGCC (((..(((....)))))): the folding enthalpy in data set [1] is -9.84 kcal/mol. Besides, in data set [2], the Tm is 47.8 °C.
Regarding GGCGGAGCGAAAGCTGCC (((..(((....)))))), the folding enthalpy in data set [1] was -17 kcal/mol. In addition, in data set [2], the Tm turned out to be 52.3 °C.
On to GGCGGCGAAAGCCACGCC ((((((....)))..))), for which the folding enthalpy in data set [1] was -17.1 kcal/mol. Moreover, in data set [2], the Tm was 63.6 °C.
For GGCGGCGAAAGCCCTGCC ((((((....)))..))), the folding enthalpy in data set [1] was -20.1 kcal/mol. Moreover, in data set [2], the Tm is 53.6 °C.
With GGCGGCGAAAGCCGTGCC ((((((....)))..))), the folding enthalpy in data set [1] was -10.1 kcal/mol. Moreover, the Tm in data set [2] amounted to 57.7 °C.
GGCGGCGGAAACGCCACC ((.((((....)))).)): the folding enthalpy in data set [1] was -27.5 kcal/mol. The Tm in data set [2] was 63.7 °C.
As for GGCGGGACGAAAGTCGCC (((..(((....)))))), in data set [1], the folding enthalpy was -28.6 kcal/mol. Besides, the Tm in data set [2] stood at 59.5 °C.
Take GGCGGGGGAAACTCCGCC (((((.(....).))))): the folding enthalpy in data set [1] is -38 kcal/mol. In addition, the Tm in data set [2] was 67.7 °C.
In the case of GGCGGTGGAAACACTGCC (((.(((....))).))), the folding enthalpy in data set [1] was -47.3 kcal/mol. Besides, the Tm in data set [2] was found to be 61.6 °C.
With GGCGGTGGAAACGTCGCC ((((..(....)..)))), the folding enthalpy in data set [1] is -33.8 kcal/mol. Moreover, the Tm in data set [2] stood at 53.9 °C.
For GGCGTAACGAAAGTTGCC (((..(((....)))))), the folding enthalpy in data set [1] is -25.3 kcal/mol. Besides, the Tm in data set [2] came to 48.9 °C.
Turning to GGCGTACGAAAGTAGGCC (((.(((....))).))), in data set [1], the folding enthalpy is -36.6 kcal/mol. Moreover, the Tm in data set [2] is 64.1 °C.

These data come from the array DNA melting data of Ke et al. (doi:10.1101/2024.01.08.574731).
